From PubChem BioAssay come the findings set out here.

A short description of assay [1]: inhibitors of TNFa-induced NFkB p65 translocation, primary screen, imaging, HUVEC, MLSMR starter and 10KST1 sets (AID 438;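 active = inhibition above 20% together with a positive visual image hit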;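 also: compound added about 3h40 before a 20 min TNFalpha stimulation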;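 as to inhibition: signal is the nuclear over cytoplasmic p65 intensity ratio per well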). The following applies: HUVEC TNFa-induced p65 nuclear translocation; cell count: measured here: nuclei count (cytotoxicity indicator), at 2.08 µM; inhibition: at 2 µM, stronger effect = higher value, 0% TNFa-plus-vehicle, 100% no-TNFa wells.
A short description of assay [2]: endothelial E-selectin expression blockers – imaging, HUVEC, immunofluorescence, MLSMR starter and 10KST1 sets, primary screen (AID 487;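 active = visually confirmed hit in the image check and inhibition above 20%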;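 as to inhibition: signal is fraction of cell area covered by stained E-selectin grains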;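 as to nuclei count: 100% = median nuclei count of all wells on the same plate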). The following applies: HUVEC TNFalpha-induced E-selectin immunofluorescence imaging, at 2 µM; inhibition: stronger effect = higher value; nuclei count: measured here: cell number, toxicity.
Assay [3] can be described thus: Primary imaging screen for DUSP6 inhibitors that restore phospho-Erk in transfected HeLa cells, chemical complementation (AID 609;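 active = compounds giving at least 50% inhibition in the cell-based MKP-3 phosphatase rescue imaging test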;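 as to inhibition: phospho-Erk level distribution per well compared with pooled transfected vehicle control wells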). The following applies: HeLa MKP-3 transfected, phospho-Erk imaging KS statistic, at 10 µM, cells stimulated with TPA for 15 min.
The target of assay [4] is Dual specificity protein phosphatase 6 (Homo sapiens) (UniProt Q16828). Described as above. The following applies: HeLa MKP-3 transfected, phospho-Erk imaging KS statistic; at 10 µM; stronger effect = higher value; cells stimulated with TPA for 15 min.
Sequence of Dual specificity protein phosphatase 6 (Homo sapiens) (Q16828 whole entry, looked up): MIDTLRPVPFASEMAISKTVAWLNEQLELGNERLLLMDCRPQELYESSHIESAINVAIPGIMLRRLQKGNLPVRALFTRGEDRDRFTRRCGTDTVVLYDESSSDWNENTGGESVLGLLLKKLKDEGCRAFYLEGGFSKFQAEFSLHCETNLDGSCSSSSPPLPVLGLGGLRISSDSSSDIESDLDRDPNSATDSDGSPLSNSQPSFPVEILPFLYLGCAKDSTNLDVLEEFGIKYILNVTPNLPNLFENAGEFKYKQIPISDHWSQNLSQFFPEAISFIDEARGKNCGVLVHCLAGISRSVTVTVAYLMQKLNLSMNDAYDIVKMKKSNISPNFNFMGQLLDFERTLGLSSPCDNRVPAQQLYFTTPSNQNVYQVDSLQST
Assay [5] addresses Voltage-gated potassium channel subunit beta-2 (Rattus norvegicus) (UniProt P62483). The assay is described as follows: inhibitors of rat Kvbeta2 reductase activity – biochemical, NADPH fluorescence, primary screen (AID 622).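 Also: slope of raw intensity against log time taken from 70 to 1610 s.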 The following applies: recombinant KvBeta, 4-cyanobenzaldehyde reduction, at 10 µM, stronger effect = higher value.
The target is the same in assay [6]. The assay is described as follows: enhancers of rat Kvbeta2 NADPH turnover – biochemical, NADPH fluorescence, primary screen (AID 623;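 active = NADPH fluorescence slope more negative than the mean of all samples by about 3 SD, 99.7% confidence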;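 also: fluorescence intensity change per second fitted from 20 to 320 s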). The following applies: Recombinant KvBeta, NADPH fluorescence decrease slope, 10 min; at 10 µM; stronger effect = lower value.
The target of assay [7] is Alpha-2C adrenergic receptor (Homo sapiens) (UniProt P18825). The assay is described as follows: compounds altering alpha2C-coupled GIRK flux – cell-based, HEK293 alpha2C/GIRK1/2, thallium flux, primary screen (AID 624;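 active = fluorescence slope after compound addition differing from the mean of all screened samples at 99.7% confidence, in either direction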;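 also: slope of fluorescence ratio to pre-addition baseline per second over 15 to 24 s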). The following applies: thallium flux BTC fluorescence, at 10 µM, actives lie on both sides.
Sequence of Alpha-2C adrenergic receptor (Homo sapiens) (P18825 whole entry, looked up): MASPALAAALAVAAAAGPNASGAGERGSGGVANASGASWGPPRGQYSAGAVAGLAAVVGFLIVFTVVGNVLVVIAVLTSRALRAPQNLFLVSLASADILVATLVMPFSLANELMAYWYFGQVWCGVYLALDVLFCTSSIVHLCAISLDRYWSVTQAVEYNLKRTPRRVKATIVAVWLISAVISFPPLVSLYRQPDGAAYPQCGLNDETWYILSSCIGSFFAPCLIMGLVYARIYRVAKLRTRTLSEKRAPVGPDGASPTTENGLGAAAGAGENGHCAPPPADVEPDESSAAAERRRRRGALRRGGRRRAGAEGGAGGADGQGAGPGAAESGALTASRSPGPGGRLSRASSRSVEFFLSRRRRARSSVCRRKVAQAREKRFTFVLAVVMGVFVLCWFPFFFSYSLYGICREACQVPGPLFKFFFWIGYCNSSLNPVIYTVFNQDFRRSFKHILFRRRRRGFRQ
Assay [8] in a line: inhibitors of larval lipid processing in zebrafish, primary screen, whole organism, PED6 fluorescence, gall bladder and intestine (AID 686;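 active = a full or partial loss of lipid-probe fluorescence in the fish gall bladder, intestine or both, judged by eye; inactive = no fluorescence loss, or compound toxic to the fish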;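 also: larvae 5 to 7 days old with five fish per well; signal comes from phospholipase A2 cleavage of quenched PED6 carried via bile; overnight exposure to compound and PED6 before scoring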). The following applies: Zebrafish larvae PED6 lipid processing, fluorescence scoring; screened at 20 µM (by protocol). The method, boiled down:
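Test system – live zebrafish larvae aged 5-7 days, whole organism · Buffer or medium – E3 fish medium · Reagent – quenched phospholipase substrate PED6, 100 nM final, ingested by larvae · Doses – 20 µM single dose · Incubation – overnight compound and PED6 incubation · Technique – visual fluorescence microscopy scoring of gall bladder, gut · Read-out basis – visual per-well fluorescence inhibition score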

Assay [9] in a line: loss of swimming-algae plug formation – whole organism, Chlamydomonas reinhardtii, WT vs cilia-less mutant, absorbance, 96-well, primary screen (AID 463189;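 active = inhibition at or above 50% relative to wild type and mutant plate controls; inactive = inhibition below 50%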;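 also: 0% = wild type cc124 cells in DMSO and 100% = ciliumless bld1 mutant cells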). The following applies: Chlamydomonas reinhardtii gravitaxis, OD600 absorbance, 2 days; at 10 µM; stronger effect = higher value.
[10] abbreviates: measured here: cell density z-score.
Where [11] appears, read: measured here: nuclear c-Myc green intensity z-score.
Where [12] appears, read: measured here: nuclear pErk red intensity z-score, stronger effect = higher value.

Calls of active or inactive are those of the source.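 The calls were made as follows, unless noted: active = fluorescence slope higher than the sample average by over 3 SD (cut at about -0.22 in these data, passing the limit was not always enough); inactive = the rest.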

Sequence of Voltage-gated potassium channel subunit beta-2 (Rattus norvegicus) (P62483 whole entry, looked up): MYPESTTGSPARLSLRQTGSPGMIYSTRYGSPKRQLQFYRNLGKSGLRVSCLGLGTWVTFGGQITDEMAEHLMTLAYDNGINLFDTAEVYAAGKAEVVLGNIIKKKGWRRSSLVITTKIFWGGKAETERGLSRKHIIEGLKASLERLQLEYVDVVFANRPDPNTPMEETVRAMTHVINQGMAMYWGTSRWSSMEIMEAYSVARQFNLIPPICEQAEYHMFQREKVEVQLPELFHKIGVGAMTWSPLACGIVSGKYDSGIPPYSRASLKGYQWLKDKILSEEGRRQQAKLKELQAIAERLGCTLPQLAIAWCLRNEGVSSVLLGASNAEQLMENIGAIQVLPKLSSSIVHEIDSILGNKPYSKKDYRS

What is called inhibition is the relative decrease from the control value, in per cent. Take `COc1ccc(CCn2c(C)ccc2C)cc1OC`: in assay [1], the cell count stood at 476. For the same molecule, the inhibition in assay [1] is -5.7% (inactive); in assay [2] it was -58.3% (inactive); in assay [4], 3.66% (inactive); in assay [9], -7.78% (inactive). For the same molecule, the nuclei count in [2] was 112%. Besides, the z-score in assay [3] (setting [10]) was -0.324; in assay [3] (setting [11]), 0.735; in assay [3] (setting [12]), -0.301. In assay [5], the fluorescence slope was -0.488 (inactive). The NADPH fluorescence slope in assay [6] was -8e-05 (inactive). The slope in assay [7] was 0.00401 (inactive). For the same molecule, the call in assay [8] was inactive.

For the molecule `Cc1ccc(OCC(=O)N2CCC(N3CCCCCC3)CC2)cc1`, in [1], the cell count turned out to be 387. The inhibition is -12% (inactive) in assay [1], -349% (inactive) in assay [2], 9.39% (inactive) in [4] and 4.12% (inactive) in [9]. The same molecule registered a nuclei count in assay [2] of 176%. The z-score in assay [3] (setting [10]) was -0.193; in [3] (setting [11]), 0.541; in assay [3] (setting [12]) it was -0.692. For the same molecule, the fluorescence slope in [5] was -0.391 (inactive). Besides, the NADPH fluorescence slope in assay [6] is -2.1e-05 (inactive). Further, the slope in assay [7] is 0.00447 (inactive). Besides, in [8], the outcome was inactive.

For `Oc1ccc(C=Nc2ccc3ncccc3c2)c(O)c1`, the cell count in [1] came to 490. For the same molecule, the inhibition is -5.8% (inactive) in assay [1], -113% (inactive) in assay [2], 3.66% (inactive) in assay [4] and -13.6% (inactive) in [9]. In addition, the nuclei count in assay [2] worked out at 117%. Besides, the z-score is 1.18 in assay [3] (setting [10]), -0.733 in assay [3] (setting [11]) and -0.981 in [3] (setting [12]). Also, in assay [5], the fluorescence slope is -0.477 (inactive). For the same molecule, the NADPH fluorescence slope in [6] was -3.5e-05 (inactive). In assay [7], the slope is 0.00388 (inactive). Besides, in [8], the molecule was classed as inactive.

On to `CC(C)(C)n1nnc(CCc2nnn(C(C)(C)C)n2)n1`, for which the cell count in assay [1] came out at 276. The inhibition is -17.8% (inactive) in assay [1], -32.2% (inactive) in assay [2], 10.5% (inactive) in [4] and -11.8% (inactive) in [9]. The molecule further gave a nuclei count in assay [2] of 104%. The figures for the z-score in assay [3] (setting [10]), in assay [3] (setting [11]) and in [3] (setting [12]) were 0.0896, 1.07 and -0.74, respectively. The fluorescence slope in [5] is -0.44 (inactive). Besides, in assay [6], the NADPH fluorescence slope was -0.000126 (inactive). In addition, in [7], the slope is 0.00595 (inactive). For the same molecule, the call in assay [8] was inactive.

Take `CSc1nc(NC(C)=O)nc(C)c1Cl`: in assay [1], the cell count worked out at 555. Further, the inhibition is 1.9% (inactive) in assay [1], 33.2% (inactive) in assay [2], 1.48% (inactive) in assay [4] and 37.7% (inactive) in assay [9]. The same molecule registered a nuclei count in assay [2] of 97.7%. The z-score was -0.722 in assay [3] (setting [10]), 0.648 in assay [3] (setting [11]) and -0.574 in assay [3] (setting [12]). The fluorescence slope in [5] was -0.343 (inactive). In addition, the NADPH fluorescence slope in [6] was -7.4e-06 (inactive). The slope in [7] was 0.00457 (inactive). Also, the result in assay [8] was inactive.

Turning to `N#CCSc1nc2sc3c(c2c(=O)n1C1CCCCC1)CCCC3`, the cell count in assay [1] came to 651. For the same molecule, the inhibition in [1] is -21.9% (inactive); in assay [2], 9.7% (inactive); in assay [4], 3.56% (inactive); in assay [9] it was -20.7% (inactive). The nuclei count in [2] was 167%. The z-score in assay [3] (setting [10]) is -0.927; in assay [3] (setting [11]) it was 0.708; in assay [3] (setting [12]), 1.09. For the same molecule, the fluorescence slope in [5] is -0.354 (inactive). Also, the NADPH fluorescence slope in [6] is -1.5e-05 (inactive). Moreover, in assay [7], the slope was 0.00554 (inactive). Also, the result in [8] was inactive.

As to `CCn1c(SC(C)C(=O)O)nc2sc3c(c2c1=O)CCC3` (centres undefined), in assay [1], the cell count turned out to be 614. Further, the inhibition in assay [1] is -11.3% (inactive); in assay [2], 46% (inactive); in [4], -2.29% (inactive); in [9], 7.74% (inactive). For the same molecule, the nuclei count in [2] was found to be 108%. Besides, the z-score in assay [3] (setting [10]) was 0.34; in [3] (setting [11]) it was -0.588; in assay [3] (setting [12]) it was -0.0983. For the same molecule, in assay [5], the fluorescence slope was -0.401 (inactive). Moreover, in assay [6], the NADPH fluorescence slope was -3.8e-05 (inactive). Besides, the slope in assay [7] is 0.0197 (active). For the same molecule, the call in assay [8] was inactive.

Regarding `Cn1nnnc1-c1cc(Br)ccc1NC(=O)c1ccccc1`, in assay [1], the cell count amounted to 397. In addition, the inhibition in assay [1] is -1.8% (inactive); in [2] it was -2.9% (inactive); in assay [4] it was -8.27% (inactive); in [9] it was -4.44% (inactive). Moreover, in [2], the nuclei count is 93.6%. Further, the z-score is -0.94 in assay [3] (setting [10]), 1.01 in assay [3] (setting [11]) and -1.17 in assay [3] (setting [12]). Further, in assay [5], the fluorescence slope was -0.39 (inactive). The NADPH fluorescence slope in assay [6] is 7.2e-07 (inactive). In assay [7], the slope was 0.00973 (inactive). In addition, the call in assay [8] was inactive.

Consider `CCCc1cc(-c2nc(N)ncc2-c2ccc3c(c2)OCCCO3)c(O)cc1OC`, for which the cell count in assay [1] worked out at 570. Further, the inhibition in assay [1] was -16.3% (inactive); in [2], -136% (inactive); in assay [4] it was 11.9% (inactive); in assay [9] it was 91.5% (active). Moreover, the nuclei count in [2] was 122%. Also, the z-score in assay [3] (setting [10]) was 0.844; in [3] (setting [11]), -1.91; in assay [3] (setting [12]), -0.934. Further, the fluorescence slope in assay [5] was -0.519 (inactive). The NADPH fluorescence slope in [6] is -5.4e-05 (inactive). Besides, in assay [7], the slope was 0.00422 (inactive). For the same molecule, the molecule was called inactive in assay [8].

Take `CN1CCN(c2nc(C(N)=O)cc(-c3ccccc3)n2)CC1`: the cell count in assay [1] stood at 400. For the same molecule, the inhibition is -6.4% (inactive) in assay [1], 14% (inactive) in assay [2], 7.83% (inactive) in assay [4] and 18.8% (inactive) in [9]. The same molecule had a nuclei count in assay [2] of 98.8%. Moreover, the results for the z-score in assay [3] (setting [10]), in [3] (setting [11]) and in assay [3] (setting [12]) were 1.22, -2.25 and 0.112, respectively. Besides, in assay [5], the fluorescence slope was -0.498 (inactive). Further, in assay [6], the NADPH fluorescence slope was -3.9e-05 (inactive). The slope in assay [7] is 0.00569 (inactive). In addition, the molecule was classed as inactive in [8].

In the case of `O=c1[nH]c(CN2CCCCC2)nc2c1C1(CCCCC1)Cc1ccccc1-2`, the cell count in assay [1] was found to be 374. For the same molecule, the inhibition in [1] was -4.7% (inactive); in assay [2] it was -4.9% (inactive); in [4] it was -4.7% (inactive); in assay [9], -10.4% (inactive). For the same molecule, the nuclei count in [2] came out at 104%. Also, the z-score is 0.315 in [3] (setting [10]), 0.221 in assay [3] (setting [11]) and -1.87 in [3] (setting [12]). The fluorescence slope in assay [5] is -0.395 (inactive). For the same molecule, the NADPH fluorescence slope in assay [6] is 2.4e-05 (inactive). Also, the slope in assay [7] is 0.0066 (inactive). Moreover, the molecule was called inactive in [8].

`O=C(NCc1ccco1)c1cnn2c1NC(c1ccccc1)CC2C(F)(F)F` (centres undefined): the cell count in [1] was 479. For the same molecule, the inhibition was -5.5% (inactive) in assay [1], -25.8% (inactive) in [2], -2.07% (inactive) in [4] and -7.85% (inactive) in assay [9]. The molecule also displayed a nuclei count in assay [2] of 107%. For the same molecule, the z-score in assay [3] (setting [10]) was -0.862; in [3] (setting [11]), 0.861; in assay [3] (setting [12]), -0.0535. The fluorescence slope in assay [5] was -0.53 (inactive). Further, in assay [6], the NADPH fluorescence slope is -4e-05 (inactive). Further, in [7], the slope is 0.0056 (inactive). Further, in [8], the molecule was called inactive.

On to `CCCCCCn1c(C(C)O)nc2ccccc21` (centres undefined), for which the cell count in [1] was found to be 528. For the same molecule, the inhibition is -16.2% (inactive) in [1], -111% (inactive) in assay [2], 11.9% (inactive) in assay [4] and 28% (inactive) in assay [9]. Moreover, the nuclei count in [2] amounted to 156%. For the same molecule, the z-score in [3] (setting [10]) was 1.01; in [3] (setting [11]), -0.165; in [3] (setting [12]) it was -1.61. Besides, the fluorescence slope in assay [5] was -0.5 (inactive). In assay [6], the NADPH fluorescence slope is -5.9e-05 (inactive). In addition, the slope in assay [7] was 0.0045 (inactive). Also, in assay [8], the outcome was “inactive; toxic”.
